Results reported in ChEMBL document CHEMBL3425433, “Discovery of bicyclic pyrazoles as class III histone deacetylase SIRT1 and SIRT2 inhibitors” (Bioorg Med Chem Lett, 2015).
Active and inactive are the calls of the source. No cut-off for these calls is given here.

Assays:
[1] = target: T1, NAD-dependent protein deacetylase sirtuin-2 (Homo sapiens, UniProt Q8IXJ6); assay: Inhibition of His-tagged human recombinant SIRT2 expressed in Escherichia coli using Cbz-Lys(Ac)-AMC as substrate by fluorescence assay
T1 sequence (Q8IXJ6 whole entry): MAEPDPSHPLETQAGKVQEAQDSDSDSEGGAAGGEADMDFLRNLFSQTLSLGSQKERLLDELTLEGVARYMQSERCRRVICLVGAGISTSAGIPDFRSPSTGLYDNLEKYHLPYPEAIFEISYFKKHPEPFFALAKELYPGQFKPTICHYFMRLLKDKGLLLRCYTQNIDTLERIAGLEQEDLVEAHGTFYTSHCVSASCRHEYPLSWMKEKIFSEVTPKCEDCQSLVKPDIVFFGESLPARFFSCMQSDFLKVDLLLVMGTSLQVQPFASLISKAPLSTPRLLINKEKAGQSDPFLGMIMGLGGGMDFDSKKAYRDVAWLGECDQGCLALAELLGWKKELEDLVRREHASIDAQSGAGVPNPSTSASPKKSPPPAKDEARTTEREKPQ

[2] = target: T2, NAD-dependent protein deacetylase sirtuin-1 (Homo sapiens) (UniProt Q96EB6); assay: Inhibition of SIRT1-mediated endogenous p53 deacetylase activity in human Namalwa cells assessed as concentration required to […] to twice the basal level after 3 hrs by ELISA; format: cell-based
T2 sequence (whole entry): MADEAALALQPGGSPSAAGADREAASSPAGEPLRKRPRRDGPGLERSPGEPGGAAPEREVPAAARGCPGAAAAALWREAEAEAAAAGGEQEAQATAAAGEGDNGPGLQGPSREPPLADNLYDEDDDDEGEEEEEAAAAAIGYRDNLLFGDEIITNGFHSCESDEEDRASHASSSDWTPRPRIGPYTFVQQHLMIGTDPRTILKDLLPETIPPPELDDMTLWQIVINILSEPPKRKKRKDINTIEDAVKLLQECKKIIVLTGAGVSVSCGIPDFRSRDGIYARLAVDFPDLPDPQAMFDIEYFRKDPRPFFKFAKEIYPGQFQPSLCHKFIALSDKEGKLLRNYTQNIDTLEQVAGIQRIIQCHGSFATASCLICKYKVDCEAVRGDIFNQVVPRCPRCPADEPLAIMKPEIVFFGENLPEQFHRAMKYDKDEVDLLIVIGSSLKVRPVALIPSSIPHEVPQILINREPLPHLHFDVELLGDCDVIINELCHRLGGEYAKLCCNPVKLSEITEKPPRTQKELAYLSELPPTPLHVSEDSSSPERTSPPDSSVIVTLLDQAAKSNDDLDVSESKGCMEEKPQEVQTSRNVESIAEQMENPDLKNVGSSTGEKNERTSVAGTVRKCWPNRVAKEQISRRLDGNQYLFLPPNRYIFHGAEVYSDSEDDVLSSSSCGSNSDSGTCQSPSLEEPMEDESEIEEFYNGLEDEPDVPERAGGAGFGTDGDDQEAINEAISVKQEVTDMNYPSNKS
Summary of the method: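 Namalwa cells, 50,000/well, were exposed 3 h at 37 °C, 5% CO2, to 0.005–50 µM final (0.95% DMSO). Lysates were ELISA-captured on anti-p53 (DO-1), probed overnight with anti-acetyl-Lys382-p53, then HRP conjugate and Amplex Red (15 min; ex 550/em 610 nm). IC2xB is the concentration doubling basal (lowest) fluorescence. Means of three experiments.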

Histone deacetylase 8 = target: T3, Histone deacetylase 8 (Homo sapiens, UniProt Q9BY41); assay: Inhibition of HDAC8 (unknown origin)
T3 sequence (Q9BY41 whole entry): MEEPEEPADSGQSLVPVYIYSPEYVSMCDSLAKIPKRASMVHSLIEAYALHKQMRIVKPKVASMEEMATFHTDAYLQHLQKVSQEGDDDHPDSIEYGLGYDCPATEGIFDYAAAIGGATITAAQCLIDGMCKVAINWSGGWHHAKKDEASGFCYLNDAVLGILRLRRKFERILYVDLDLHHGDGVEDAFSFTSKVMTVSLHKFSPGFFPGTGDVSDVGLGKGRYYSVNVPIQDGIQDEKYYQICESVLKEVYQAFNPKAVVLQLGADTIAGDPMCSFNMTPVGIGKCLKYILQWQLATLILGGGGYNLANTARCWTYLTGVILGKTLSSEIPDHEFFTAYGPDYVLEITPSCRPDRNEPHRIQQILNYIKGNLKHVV

[3] = target: Histone deacetylase 5 (Homo sapiens) (UniProt Q9UQL6); assay: Inhibition of HDAC5 (unknown origin) at 20 uM
Plasma = assay: Metabolic stability in mouse plasma; format: ADME, cell-free
[4] = Clearance in rat; format: ADME, organism-based; conditions: in vivo
[5] = Half life in rat; format: ADME, organism-based; conditions: in vivo
[6] = Oral bioavailability in rat; format: ADME, organism-based; conditions: in vivo

Chain of Histone deacetylase 5 (Homo sapiens) (Q9UQL6 whole entry): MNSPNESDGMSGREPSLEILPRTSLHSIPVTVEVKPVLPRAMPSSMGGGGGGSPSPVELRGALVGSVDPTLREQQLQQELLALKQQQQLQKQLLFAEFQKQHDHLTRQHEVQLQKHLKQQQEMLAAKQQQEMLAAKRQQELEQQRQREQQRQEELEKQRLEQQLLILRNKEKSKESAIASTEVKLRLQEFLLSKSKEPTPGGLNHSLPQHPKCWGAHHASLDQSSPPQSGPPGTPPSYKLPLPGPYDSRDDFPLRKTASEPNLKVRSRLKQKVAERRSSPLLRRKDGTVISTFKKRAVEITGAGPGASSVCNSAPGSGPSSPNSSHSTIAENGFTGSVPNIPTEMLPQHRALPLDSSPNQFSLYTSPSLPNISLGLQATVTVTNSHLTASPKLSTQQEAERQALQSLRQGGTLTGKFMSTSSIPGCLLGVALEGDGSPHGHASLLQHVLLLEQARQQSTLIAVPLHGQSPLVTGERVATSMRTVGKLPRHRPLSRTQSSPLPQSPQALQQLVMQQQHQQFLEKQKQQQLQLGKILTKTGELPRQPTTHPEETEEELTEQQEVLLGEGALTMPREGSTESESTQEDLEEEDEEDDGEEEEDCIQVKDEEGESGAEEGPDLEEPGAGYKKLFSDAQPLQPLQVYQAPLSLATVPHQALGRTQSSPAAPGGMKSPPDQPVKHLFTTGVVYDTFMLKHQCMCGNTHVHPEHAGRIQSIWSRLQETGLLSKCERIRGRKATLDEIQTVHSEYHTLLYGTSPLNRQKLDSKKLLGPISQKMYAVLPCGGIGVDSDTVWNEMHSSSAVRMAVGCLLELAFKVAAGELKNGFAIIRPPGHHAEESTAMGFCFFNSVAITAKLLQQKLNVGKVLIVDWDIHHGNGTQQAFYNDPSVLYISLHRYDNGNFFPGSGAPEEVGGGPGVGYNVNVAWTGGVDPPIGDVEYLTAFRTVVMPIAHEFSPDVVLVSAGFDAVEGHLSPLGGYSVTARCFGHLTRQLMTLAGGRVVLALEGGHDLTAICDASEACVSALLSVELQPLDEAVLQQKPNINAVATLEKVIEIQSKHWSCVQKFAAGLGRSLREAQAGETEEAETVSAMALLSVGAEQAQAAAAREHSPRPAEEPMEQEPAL

Row | Compound | IC50 [1] | INH [2] | further results
1 | NC(=O)C1CCCc2c(-c3ccc(Cl)c(Cl)c3)n[nH]c21 (racemic) | 14.8 µM | 1.2 µM | IC50 (Histone deacetylase 8): > 10 µM; inhibition [3]: inactive
2 | NC(=O)C1CCCc2c(-c3ccc(Br)cc3)n[nH]c21 (racemic) |  | 1.5 µM | 
3 | NC(=O)C1CCCc2c(-c3cc4ccccc4o3)n[nH]c21 (racemic) | 9 µM |  | 
4 | NC(=O)C1CCCc2c(-c3ccc(Cl)cc3)n[nH]c21 (racemic) |  | 0.5 µM | Stability (Plasma): Stable; clearance [4]: 30 mL/min/kg; half-life [5]: 1.1 h; bioavailability [6]: 20%

Further lines, with some results ahead:

Row | IC50 [1] | INH [2] | Compound | further results
5 | 8.3 µM | 0.9 µM | NC(=O)C1CCCc2c(-c3nc4ccccc4s3)n[nH]c21 (racemic) | 
6 | 6.8 µM | 0.8 µM | NC(=O)C1CCCCc2c(-c3ccc(Cl)cc3)n[nH]c21 (racemic) | 
7 | 7.8 µM |  | Cn1c(-c2n[nH]c3c2CCCC3C(N)=O)cc2ccccc21 (racemic) | 
8 | 5.3 µM |  | NC(=O)C1CCCc2c(-c3cc4ccccc4s3)n[nH]c21 (racemic) | 
9 | 1.7 µM | 1.2 µM | CC1(C)Cc2c(-c3ccc(Cl)cc3)n[nH]c2C(C(N)=O)C1 (racemic) | Stability (Plasma): Stable; clearance [4]: 5 mL/min/kg; half-life [5]: 5.1 h; bioavailability [6]: 23%
